The record followed here is ChEMBL document CHEMBL1147162, “Synthesis, pharmacological evaluation and electrochemical studies of novel 6-nitro-3,4-methylenedioxyphenyl-N-acylhydrazone derivatives: Discovery of LASSBio-881, a new ligand of cannabinoid receptors” (2007).

Structures are written as SMILES. Active and inactive are the calls of the source.

Experiment [1] concerns Rattus norvegicus. The experiment in a line: Antiinflammatory activity against carrageenan-induced paw edema in Wistar rat at 300 umol/kg, po after 3 hrs. Type of experiment: functional. In a few lines: (§1)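 Fasted Wistar rats of both sexes (150–200 g) were dosed orally at 300 µmol/kg in 5% arabic gum in saline. One hour later they were injected subplantar with 0.1 mg/paw carrageenan, with saline in the contralateral paw. Paw volume was read by plethysmometer 3 h later as the difference between the paws. Results are % inhibition vs vehicle; ID50 is also given.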

Experiment [2] has as its system Mus musculus. The experiment in a line: Antihyperalgesic effect against formalin-induced pain in mouse at 100 umol/kg, po assessed as licking activity in neurogenic phase. Type of experiment: functional. In a few lines:
(§2)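 Mice injected subplantar in one hind paw with 20 µL 2.5% formalin; compounds given orally at 100 µmol/kg in 5% arabic gum 60 min before. Time spent licking or biting the injected paw was recorded, with the neurogenic phase at 0–5 min and the inflammatory phase at 15–30 min. Percent inhibition is vs vehicle (ANOVA/Dunnett).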

The subject of experiment [3] is Radical scavenging activity. The experiment in a line: Antioxidant activity assessed as DPPH radical scavenging activity at 0.1 mM. Type of experiment: functional.
Experiment [4] relates to Mus musculus. The experiment in a line: Antihyperalgesic effect against formalin-induced pain in mouse at 100 umol/kg, po assessed as licking activity in inflammatory phase. Type of experiment: functional. The procedure, abridged: as §2
Experiment [5] in a line: Antioxidant activity assessed as superoxide degradation at 0.25 mM. It is filed as functional. The procedure, abridged:
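The reaction was started with xanthine oxidase (~0.2 U/mL). Cytochrome c reduction was read spectrophotometrically at the Soret band as ΔA/min; % degradation is relative to vehicle.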

Experiment [6] in a line: Antioxidant activity assessed as hydroxyl radical degradation at 0.5 mM. Type of experiment: functional. The procedure, abridged:
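2-Deoxy-D-ribose (10 mM) was incubated with Hepes pH 7.2 (10 mM), compound in DMSO (0.5 mM) and H2O2 (1 mM) for 1 h at 37 °C, started with Fe(NH4)2(SO4)2 10 µM. Results are % degradation vs vehicle.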

Experiment [7] concerns Mus musculus. The experiment in a line: Antiinflammatory activity against AA-induced ear edema in Swiss mouse at 300 umol/kg, po after 1 hr. Type of experiment: functional. In a few lines: (§3)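 Fasted Swiss mice received an oral dose of 300 µmol/kg (5% arabic gum suspension) 1 h before topical challenge on the right ear (20 µl acetone): AA 500 µg/ear or TPA 2 µg/ear. The left ear got acetone. Ears were weighed from 7 mm punches 1 h after AA or 6 h after TPA. Inhibition = (C−T)/C×100 vs vehicle.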

Experiment [8] has as its target Cannabinoid receptor 1 (Mus musculus) (UniProt P47746). The experiment in a line: Displacement of [3H]SR141716A from CB1 cannabinoid receptor in Swiss mouse brain homogenate. It is filed as tissue-based. The procedure, abridged:
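Swiss mouse (30–40 g) whole-brain membranes, 160 µg protein, were incubated with 10 nM [3H]SR141716A plus PMSF (FAAH inhibitor) in Tris/EDTA/MgCl2 buffer with fatty acid-free BSA, pH 7.4, for 1 h at 30 °C. Nonspecific binding was set with 100 µM AM281. Samples were filtered on PEI-treated filters and counted by scintillation; n = 5 animals.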

Experiment [9] deals with Mus musculus. The experiment in a line: Antinociceptive activity in Swiss mouse at 100 umol/kg, po assessed as increase in latency time. Type of experiment: functional, organism-based. In a few lines: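 Hot plate held at 55 ± 1 °C. Swiss mice of both sexes (18–25 g), fasted 8 h, were given 100 µmol/kg orally. Latency to first paw licking or jumping was read at 0, 30, 60, 90 and 120 min, with a 25 s cut-off. Morphine 39.5 µmol/kg was the positive control; n = 7–10.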

The test system of experiment [10] is Rattus norvegicus. The experiment in a line: Antiinflammatory activity against carrageenan-induced paw edema in Wistar rat. Type of experiment: functional. As to conditions: read-out: ID50 (the source's name). In a few lines: as §1
For orientation: In the carrageenan paw model, swelling and tenderness develop within hours.

Experiment [11] deals with T-cell. The experiment in a line: Induction of anti CD3-stimulated T-lymphocyte necrosis after 48 hrs. It is filed as functional. In a few lines:
(§4)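 Nylon wool-enriched mouse splenic T cells (10^6/mL, DMEM + 1% nutridoma) were stimulated with anti-CD3 (145.2C11) plus PMA, with or without compound at 10 µM, for 48 h at 37 °C in 7% CO2. They were stained with FITC-annexin V (apoptosis) and 7-AAD (necrosis) and analysed by flow cytometry. Runs were in triplicate with at least 3 experiments.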

Experiment [12] has as its system Mus musculus. The experiment is described as follows: Antiinflammatory activity against TPA-induced ear edema in Swiss mouse at 300 umol/kg, po after 6 hrs. It is filed as functional. The procedure, abridged:
as §3

Experiment [13] concerns T-cell. The experiment is described as follows: Induction of anti CD3-stimulated T-lymphocyte apoptosis after 48 hrs. It is filed as functional. In a few lines:
as §4

The next experiment concerns Lymphocyte. The experiment in a line: Inhibition of lymphocyte proliferation. It is filed as functional, cell-based. The procedure, abridged: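 Nylon wool-enriched splenic T cells in supplemented DMEM + 1% nutridoma were cultured in triplicate with soluble anti-CD3 (2% v/v 145.2C11) and PMA 0.5 ng/mL plus compound for 3 days at 37 °C in 7% CO2. [3H]thymidine (1.0 µCi/well) was added for the last 18 h and incorporation counted; at least 3 experiments.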

Sequence of Cannabinoid receptor 1 (Mus musculus) (P47746 whole entry): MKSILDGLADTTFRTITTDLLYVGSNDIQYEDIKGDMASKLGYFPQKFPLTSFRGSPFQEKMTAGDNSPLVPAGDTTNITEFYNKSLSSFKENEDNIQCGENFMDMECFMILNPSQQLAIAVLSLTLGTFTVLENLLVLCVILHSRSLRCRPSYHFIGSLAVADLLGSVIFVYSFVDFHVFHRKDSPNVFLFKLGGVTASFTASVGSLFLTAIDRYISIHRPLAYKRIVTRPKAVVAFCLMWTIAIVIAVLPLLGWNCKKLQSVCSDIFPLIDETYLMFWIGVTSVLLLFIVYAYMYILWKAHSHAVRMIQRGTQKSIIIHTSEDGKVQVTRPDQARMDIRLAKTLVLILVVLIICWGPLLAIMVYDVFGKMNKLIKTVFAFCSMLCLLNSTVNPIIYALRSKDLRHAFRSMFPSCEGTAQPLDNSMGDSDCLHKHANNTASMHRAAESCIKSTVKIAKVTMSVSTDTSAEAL

As to `O=C(N/N=C/c1cccs1)c1cc2c(cc1[N+](=O)[O-])OCO2`, the inhibition in vivo at 300 µmol/kg with Rattus norvegicus [1] was determined as 3.4%.

In the case of `O=C(N/N=C/c1ccc[nH]1)c1cc2c(cc1[N+](=O)[O-])OCO2`, in the experiment on Rattus norvegicus [1], the inhibition in vivo at 300 µmol/kg amounted to 20.9%.

For `CC(C)(C)c1cc(/C=N/NC(=O)c2cc3c(cc2[N+](=O)[O-])OCO3)cc(C(C)(C)C)c1O`, the figures for the inhibition in vivo at 300 µmol/kg in the experiment with Rattus norvegicus [1], with Mus musculus [7] and in the experiment with Mus musculus [12] were 31.7%, 36% and 24.1%, respectively. The inhibition in vivo at 100 µmol/kg in the experiment with Mus musculus [2] was 44.5%; in the experiment on Mus musculus [4] it was 13.4%. Also, the Activity in experiment [3] is 32%; in [5], -2.9%; in experiment [6], 84.6%; in [8], 71%; with T-cell [11] it was 0%; in the experiment on T-cell [13], 43.8%. The outcome with Mus musculus [9] and in the experiment with Lymphocyte was Active. For the same molecule, the ED50 in the experiment with Rattus norvegicus [10] came out at 195 µmol/kg.

Turning to `CCCCC/C=C\C/C=C\C/C=C\C/C=C\CCCC(=O)NCCO` [ANANDAMIDE], the Activity is listed as 0.1% with T-cell [11] and 50.8% with T-cell [13].

In the case of `CC(C)(C)c1cc(/C=N/NC(=O)c2ccc3c(c2)OCO3)cc(C(C)(C)C)c1O`, the inhibition in vivo at 300 µmol/kg in the experiment on Rattus norvegicus [1] was 36.4%; with Mus musculus [7], 26.7%; in the experiment with Mus musculus [12] it was -19.6%. Further, the inhibition in vivo at 100 µmol/kg in the experiment on Mus musculus [2] came out at 4.1%; in the experiment with Mus musculus [4] it was 3.1%. In addition, the Activity in experiment [3] worked out at 45.7%; in experiment [6], 85.2%. Also, in the experiment on Rattus norvegicus [10], the ED50 came out at 96.5 µmol/kg.

As for `O=C(N/N=C/c1ccco1)c1cc2c(cc1[N+](=O)[O-])OCO2`, the inhibition in vivo at 300 µmol/kg with Rattus norvegicus [1] stood at 4.1%.

For `O=C(N/N=C/c1cccs1)c1ccc2c(c1)OCO2`, the inhibition in vivo at 300 µmol/kg was 29.7% in the experiment on Rattus norvegicus [1], -1.6% in the experiment with Mus musculus [7] and -10.5% with Mus musculus [12]. Also, the inhibition in vivo at 100 µmol/kg with Mus musculus [2] stood at 17.9%; with Mus musculus [4], 48.6%. Besides, the ED50 in the experiment on Rattus norvegicus [10] came to 14.3 µmol/kg.

Take `O=C(N/N=C/c1ccccc1)c1cc2c(cc1[N+](=O)[O-])OCO2`: the inhibition in vivo at 300 µmol/kg in the experiment on Rattus norvegicus [1] came out at 3.5%. The inhibition in vivo at 100 µmol/kg in the experiment on Mus musculus [2] was -21.1%; with Mus musculus [4] it was 1.5%. For the same molecule, the Activity worked out at 7.49% in experiment [3], 19.6% in [5] and 83.2% in experiment [6].

As to `O=C(N/N=C/c1ccncc1)c1cc2c(cc1[N+](=O)[O-])OCO2`, the inhibition in vivo at 300 µmol/kg in the experiment on Rattus norvegicus [1] came out at 13.3%.

For `O=C(N/N=C/c1ccccn1)c1cc2c(cc1[N+](=O)[O-])OCO2`, the inhibition in vivo at 300 µmol/kg in the experiment with Rattus norvegicus [1] is 22.8%.

With `CS(=O)(=O)Nc1ccc([N+](=O)[O-])cc1Oc1ccccc1` [NIMESULIDE], the inhibition in vivo at 300 µmol/kg in the experiment on Rattus norvegicus [1] was 57.5%; in the experiment with Mus musculus [7], 100%; in the experiment on Mus musculus [12], -10.6%. For the same molecule, the inhibition in vivo at 100 µmol/kg with Mus musculus [2] was 9.3%; with Mus musculus [4] it was 70.3%. In the experiment with Rattus norvegicus [10], the ED50 worked out at 22.7 µmol/kg.

As usually defined, the inhibition in vivo is the relative decrease from the control value, in per cent.
